# Assay results published in paper PMC12122681 (Nature Communications, 2025).
# B1: S. cerevisiae Aur1, catalytic subunit of IPC synthase (enzyme)
# chain: MANPFSRWFLSERPPNCHVADLETSLDPHQTLLKVQKYKPALSDWVHYIFLGSIMLFVFITNPAPWIFKILFYCFLGTLFIIPATSQFFFNALPILTWVALYFTSSYFPDDRRPPITVKVLPAVETILYGDNLSDILATSTNSFLDILAWLPYGLFHFGAPFVVAAILFVFGPPTVLQGYAFAFGYMNLFGVIMQNVFPAAPPWYKILYGLQSANYDMHGSPGGLARIDKLLGINMYTTAFSNSSVIFGAFPSLHSGCATMEALFFCYCFPKLKPLFIAYVCWLWWSTMYLTHHYFVDLMAGSVLSYVIFQYTKYTHLPIVDTSLFCRWSYTSIEKYDISKSDPLAADSNDIESVPLSNLELDFDLNMTDEPSVSPSLFDGSTSVSRSSATSITSLGVKRA
# modifications: two major bands likely correspond to the glycosylated and non-glycosylated forms (sites not given)
# B2: S. cerevisiae IPC synthase complex (Aur1-Kei1 complex), wild type (complex)
# chain 1: B1 chain
# chain 2: MRSSLLTLPKSFLGFMPLYLAVEIVLGISILNKCSGAYGILALFTGHPLDFMQWIAYLWSVFTLIVFSQGLYLIHKPNLLVFSQICVLYTIDTISTCFFTLWFTTQWFTLEDTANIDGNNALQSNPISTGKLTERGIDISKQSATESYEYTMTILITLVSLIFRFYFNFILASFVQELLHHPKYLVDRDDVEQNLKNKPIWKRLWAKSQKGCYKLCKNLLE
# modifications: two major bands likely correspond to the glycosylated and non-glycosylated forms (sites not given)
# Assays:
# [1] = system: fungal IPC synthase; conditions: in words; cited from earlier work
# [2] = molecular target: His-tagged Aur1-Kei1 complex with Aur1 H157Y (S. cerevisiae) (UniProt P36107); assay: MST
# [3] = molecular target: His-tagged S. cerevisiae IPC synthase complex (Aur1-Kei1), wild type (S. cerevisiae) (UniProt P36107); assay: MST
# [4] = molecular target: the F158Y and A240C mutations (Aur1-Kei1 mutant complexes); assay: MST
# [5] = system: Aur1-Kei1 complex; assay: Thermal shift assay; type: binding, Saccharomyces cerevisiae; conditions: 10 µM PI or 10 µM C6-ceramide, 1 h at 4 °C, 5% DMSO; compared to the control
# In short: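 nanoDSF on 0.1 mg/mL purified complex in 25 mM HEPES pH 7.5, 150 mM NaCl, 0.01% LMNG. Protein was held 1 h at 4 °C with final 10 µM PI or 10 µM C6-ceramide in 5% DMSO. Intrinsic fluorescence at 330 and 350 nm was read from 35 to 95 °C at […]. Tm was taken from the first-derivative peak of Em350/Em330, averaged over three measurements.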
# [6] = system: unpurified membrane-embedded IPC synthase; conditions: cited from earlier work
# [7] = molecular target: the molecule itself; assay: cryo-EM structure
# [8] = molecular target: the molecule itself; assay: SEC + cross-linking + native gel or EMSA
molecule,measurement,setting,value
CCCCCCCCCC[C@H](C)[C@@H](O)[C@@H](C)/C=C(C)/C=C(\C)C(=O)[C@H](C)/C=C(\C)C(=O)O[C@H](CO)[C@@H](O)[C@H](O)C(=O)O [khafrefungin],inhibition of fungal IPC synthase,[1],effective inhibitors of fungal IPC synthase
C=C1/C=C(\C)[C@H](CC)CC(=O)[C@H](C)C(=O)[C@@](O)(CO)C/C(OC)=C/[C@@H](C)C1 [rustmicin],inhibition of fungal IPC synthase,[1],effective inhibitors of fungal IPC synthase
Aureobasidin A (peptide),fold reduction in binding affinity against the WT complex,[2],30 fold
same,Kd,[3],57.7 nM
same,fold weakening of the binding affinity against the WT complex,[4],1.5 to 2 fold
ceramide,effect on protein stability,[5],did not enhance protein stability
same,kinetic value for ceramide,[6],3 µM
B1,stoichiometry N,[7],2
B2,stoichiometry N,[8],2
